Experimental data published in ChEMBL document CHEMBL1152984, “Design, synthesis, and structure-activity relationships of benzophenone-based tetraamides as novel antibacterial agents” (J Med Chem, 2009).
Values after ≈ are worked out from the molar mass of the structure shown. Active and inactive are the calls of the source. The rule behind the calls is not given here.

Key:
Staphylococcus aureus [1] = assay: Antibacterial activity against methicillin-resistant Staphylococcus aureus; assay type: functional
Staphylococcus aureus [2] = assay: Antibacterial activity against vancomycin-resistant Staphylococcus aureus; assay type: functional
Nucleic Acid [3] = assay: Binding affinity to DNA AT hairpin (5'-CGAAAAACAAAAAGTTTTTCG- 3') oligonucleotide by ethidium bromide displacement assay; assay type: nucleic-acid assay
Procedure, shortened: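 DNA binding: ethidium bromide (4.0 μM) and AT hairpin (8.0 μM) in 0.1 M Tris-HCl with 25 mM NaCl, pH 7.0, were titrated with compound. Fluorescence (ex 545, em 595 nm) was read after 5 min and corrected for volume. K = K_EB[E]/[agent], where [agent] is the concentration that lowers fluorescence by 50%.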

Nucleic Acid [4] = assay: Binding affinity to Staphylococcus aureus DNA at 25 to 200 ug/mL by Hoescht dye competition assay; assay type: nucleic-acid assay
Procedure, shortened: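 Compounds at 25, 50, 100, 150 and 200 mg/L were added in triplicate, and the drop in emission at 461 nm was measured against Hoechst-stained untreated cells.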

Nucleic Acid [5] = assay: Binding affinity to Escherichia coli DNA at 25 to 200 ug/mL by Hoescht dye competition assay; assay type: nucleic-acid assay
Staphylococcus aureus [6] = assay: Antibacterial activity against Staphylococcus aureus assessed as depolarization at 32 mg/L measured for 60 mins by fluorescence spectrophotometer relative to nisin; assay type: functional, organism-based
Procedure, shortened: (§1)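 Cells were loaded with 0.4 μM diSC3(5) for 1 h at 37 °C, then KCl was added. After compound addition in a stirred cuvette at 37 °C, fluorescence (ex 622, em 670 nm) was followed for 60 min. Cells plus dye gave the background; the change was expressed as % of the nisin control (100%).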

Staphylococcus aureus [7] = assay: Antibacterial activity against Staphylococcus aureus ATCC 29213 assessed as inhibition of lipid synthesis at 8 times MIC treated 5 mins before [3H]glycerol challenge measured after 60 mins by [3H]glycerol incorporation assay; assay type: functional, organism-based
Procedure, shortened: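 S. aureus at early exponential phase, 0.1 mL cells in triplicate tubes with agent (0.25-4.0 μg/mL) or cerulenin control. Pre-incubated 5 min at room temperature before adding [3H]glycerol at 0.5 μCi. After centrifugation, the organic phase was dried and counted by liquid scintillation.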

Staphylococcus aureus [8] = assay: Antibacterial activity against glycopeptide-intermediate Staphylococcus aureus; assay type: functional
Enterococcus = assay: Antibacterial activity against vancomycin-resistant Enterococcus; assay type: functional
CHO = assay: Cytotoxicity against CHO cells assessed as cell viability at 25 to 100 times MIC after 24 hrs by MTS assay; assay type: cell-based, Cricetulus griseus; settings: chinese hamster
Procedure, shortened: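 CHO cells in RPMI-1640 were seeded at 5000 cells/well, allowed to attach overnight, then exposed to 25, 50 and 100 mg/L for 24 h. MTS was added for 120 min and absorbance read at 505 nm. Results are % versus untreated controls (with or without 5% DMSO), from at least three experiments.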

Staphylococcus aureus [9] = assay: Antibacterial activity against Staphylococcus aureus ATCC 29213 assessed as inhibition of RNA synthesis at 0.5 to 8 times MIC treated 5 mins before [3H]uridine challenge measured after 30 mins by [3H]uridine incorporation assay; assay type: functional, organism-based
Procedure, shortened: (§2)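 Cells were added to triplicate wells with compound (0.25-4.0 μg/mL), with 5% DMSO as the no-drug control; protein-synthesis reactions used M9 minimal medium. After 5 min at room temperature, 0.5-1.0 μCi of [3H]thymidine, uridine, N-acetylglucosamine or leucine was added. Reactions ran 15-30 min (60 min for cell wall). Cold-TCA precipitates were filtered, washed and scintillation-counted.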

Escherichia coli = assay: Antibacterial activity against Escherichia coli; assay type: functional
Staphylococcus aureus [10] = assay: Antibacterial activity against Staphylococcus aureus ATCC 29213 assessed as inhibition of DNA synthesis at 0.5 to 8 times MIC treated 5 mins before [3H]thymidine challenge measured after 30 mins by [3H]thymidine incorporation assay; assay type: functional, organism-based; procedure, shortened: as §2
Staphylococcus aureus [11] = assay: Antibacterial activity against Staphylococcus aureus ATCC 29213 assessed as inhibition of protein synthesis at 0.5 to 8 times MIC treated 5 mins before [3H]leucine challenge measured after 30 mins by [3H]leucine incorporation assay; assay type: functional, organism-based; procedure, shortened: as §2
Staphylococcus aureus [12] = assay: Antibacterial activity against Staphylococcus aureus assessed as depolarization at 4 mg/L measured for 60 mins by fluorescence spectrophotometer relative to nisin; assay type: functional, organism-based; procedure, shortened: as §1
Staphylococcus aureus [13] = assay: Antibacterial activity against Staphylococcus aureus ATCC 29213 assessed as inhibition of lipid synthesis at 0.5 to 8 times MIC treated 5 mins before [3H]glycerol challenge measured after 60 mins by [3H]glycerol incorporation assay; assay type: functional, organism-based
Procedure, shortened: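 Lipid synthesis: early-exponential S. aureus was mixed in triplicate with compound (0.25-4.0 μg/mL) or cerulenin. After 5 min at room temperature, [3H]glycerol (0.5 μCi) was added. Mixtures were centrifuged, and the organic phase was dried and counted by liquid scintillation.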

Staphylococcus aureus [14] = assay: Antibacterial activity against Staphylococcus aureus ATCC 29213 assessed as inhibition of cell wall synthesis at 0.5 to 8 times MIC treated 5 mins before [3H]N-acetylglucosamine challenge measured after 30 mins by [3H]N-acetylglucosamine incorporation assay; assay type: functional, organism-based
Staphylococcus aureus [15] = assay: Antibacterial activity against Staphylococcus aureus ATCC 29213 assessed as inhibition of cell wall synthesis at 8 times MIC treated 5 mins before [3H]N-acetylglucosamine challenge measured after 30 mins by [3H]N-acetylglucosamine incorporation assay; assay type: functional, organism-based
Procedure, shortened: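 Culture added to triplicate wells with agent (0.25-4.0 μg/mL) or 5% DMSO no-drug control. Pre-incubated 5 min at room temperature, then [3H]N-acetylglucosamine at 0.5-1.0 μCi. Stopped with cold 5% TCA and held 30 min on ice. Precipitate filter-collected, washed, and scintillation counted. Vancomycin was the positive control.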

Staphylococcus aureus [16] = assay: Antibacterial activity against Staphylococcus aureus ATCC 29213 assessed as inhibition of protein synthesis at 8 times MIC treated 5 mins before [3H]leucine challenge measured after 30 mins by [3H]leucine incorporation assay; assay type: functional, organism-based; procedure, shortened: as §2
Staphylococcus aureus [17] = assay: Antibacterial activity against Staphylococcus aureus ATCC 29213 assessed as inhibition of RNA synthesis at 8 times MIC treated 5 mins before [3H]uridine challenge measured after 30 mins by [3H]uridine incorporation assay; assay type: functional, organism-based; procedure, shortened: as §2
Staphylococcus aureus [18] = assay: Antibacterial activity against Staphylococcus aureus assessed as depolarization at […] measured for 60 mins by fluorescence spectrophotometer relative to nisin; assay type: functional, organism-based; procedure, shortened: as §1
Staphylococcus aureus [19] = assay: Antibacterial activity against Staphylococcus aureus ATCC 29213 assessed as inhibition of DNA synthesis at 8 times MIC treated 5 mins before [3H]thymidine challenge measured after 30 mins by [3H]thymidine incorporation assay; assay type: functional, organism-based; procedure, shortened: as §2

Row | Compound | MIC (Staphylococcus aureus [1]) | MIC (Staphylococcus aureus [2]) | Ka (Nucleic Acid [3]) | other results
1 | CN(C)c1ccc(NC(=O)c2cc(NC(=O)c3ccc(C(=O)c4ccc(C(=O)Nc5cc(C(=O)Nc6ccc(N(C)C)cc6)n(C)c5)cc4)cc3)cn2C)cc1 | > 32 µg/mL | > 32 µg/mL | 0.391 ×10⁶ /M | 
2 | Cn1cc(NC(=O)c2ccc(C(=O)c3ccc(C(=O)Nc4cn(C)c(C(=O)NCCN5CCCCC5)n4)cc3)cc2)nc1C(=O)NCCN1CCCCC1 | 4 µg/mL (≈ 5.43 µM) | 8 µg/mL (≈ 10.9 µM) |  | Activity (Nucleic Acid [4]): Active; Activity (Nucleic Acid [5]): Active
3 | Cn1cc(NC(=O)c2ccc(C(=O)c3ccc(C(=O)Nc4cn(C)c(C(=O)NCCN5CCOCC5)n4)cc3)cc2)nc1C(=O)NCCN1CCOCC1 | > 32 µg/mL | > 32 µg/mL |  | 
4 | Cn1cc(NC(=O)c2ccccc2)cc1C(=O)NCCN1CCCC1 | > 32 µg/mL | > 32 µg/mL | 0.11 ×10⁶ /M | 
5 | Cn1cc(NC(=O)c2ccc(C(O)c3ccc(C(=O)Nc4cc(C(=O)NCCN5CCCC5)n(C)c4)cc3)cc2)cc1C(=O)NCCN1CCCC1 | > 32 µg/mL | > 32 µg/mL | 0.175 ×10⁶ /M | 
6 | Cn1cc(NC(=O)CCCCCCCCCCCC(=O)Nc2cc(C(=O)NCCN3CCCC3)n(C)c2)cc1C(=O)NCCN1CCCC1 | > 32 µg/mL | > 32 µg/mL | 0.021 ×10⁶ /M | Activity (Staphylococcus aureus [6]): inactive
7 | C/C=C/C/C=C/CCC(=O)[C@H]1O[C@H]1C(N)=O |  |  |  | Activity (Staphylococcus aureus [7]): Active
8 | Cn1cc(NC(=O)c2ccc(C(=O)c3ccc(C(=O)Nc4cc(C(=O)NCCN5CCCCC5)n(C)c4)cc3)cc2)cc1C(=O)NCCN1CCCCC1 | 0.5 µg/mL (≈ 0.68 µM) | 1 µg/mL (≈ 1.36 µM) | 0.931 ×10⁶ /M | MIC (Staphylococcus aureus [8]): 0.5 µg/mL (≈ 0.68 µM); MIC (Enterococcus): 4 µg/mL (≈ 5.44 µM); Activity (CHO): Not Active; Activity (Staphylococcus aureus [9]): inactive; MIC (Escherichia coli): 16 µg/mL (≈ 21.8 µM); Activity (Staphylococcus aureus [10]): inactive; Activity (Staphylococcus aureus [11]): inactive; Activity (Staphylococcus aureus [12]): Active; Activity (Staphylococcus aureus [13]): inactive; Activity (Staphylococcus aureus [14]): inactive
9 | CN[C@H](CC(C)C)C(=O)N[C@H]1C(=O)N[C@@H](CC(N)=O)C(=O)N[C@H]2C(=O)N[C@H]3C(=O)N[C@H](C(=O)N[C@H](C(=O)O)c4cc(O)cc(O)c4-c4cc3ccc4O)[C@H](O)c3ccc(c(Cl)c3)Oc3cc2cc(c3O[C@@H]2O[C@H](CO)[C@@H](O)[C@H](O)[C@H]2O[C@H]2C[C@](C)(N)[C@H](O)[C@H](C)O2)Oc2ccc(cc2Cl)[C@H]1O |  |  |  | Activity (Staphylococcus aureus [15]): Active
10 | CN(C)CCCNC(=O)c1cc(NC(=O)c2ccc(C(=O)c3ccc(C(=O)Nc4cc(C(=O)NCCCN(C)C)n(C)c4)cc3)cc2)cn1C | 8 µg/mL (≈ 11.7 µM) | 16 µg/mL (≈ 23.4 µM) | 1 ×10⁶ /M | MIC (Staphylococcus aureus [8]): 8 µg/mL (≈ 11.7 µM)
11 | Cn1cc(NC(=O)c2ccc(C(=O)c3ccc(C(=O)Nc4cn(C)c(C(=O)NCCN5CCCC5)n4)cc3)cc2)nc1C(=O)NCCN1CCCC1 | 32 µg/mL (≈ 45.1 µM) | 32 µg/mL (≈ 45.1 µM) |  | 
12 | Cn1cc(NC(=O)c2ccc(C(=O)c3ccccc3)cc2)cc1C(=O)NCCN1CCCC1 |  |  | 0.106 ×10⁶ /M | 
13 | Cn1cc(NC(=O)c2ccc(Cc3ccc(C(=O)Nc4cc(C(=O)NCCN5CCCCC5)n(C)c4)cc3)cc2)cc1C(=O)NCCN1CCCCC1 | > 32 µg/mL | > 32 µg/mL | 0.0238 ×10⁶ /M | 
14 | Cn1cc(NC(=O)c2ccccc2)cc1C(=O)NCCN1CCCCC1 | > 32 µg/mL | > 32 µg/mL | 0.173 ×10⁶ /M | 
15 | CC(=O)NC[C@H]1CN(c2ccc(N3CCOCC3)c(F)c2)C(=O)O1 |  |  |  | Activity (Staphylococcus aureus [16]): Active
16 | CN(C)c1ccc(NC(=O)c2nc(NC(=O)c3ccc(C(=O)c4ccc(C(=O)Nc5cn(C)c(C(=O)Nc6ccc(N(C)C)cc6)n5)cc4)cc3)cn2C)cc1 | > 32 µg/mL | > 32 µg/mL |  | 
17 | Cn1cc(NC(=O)c2ccc(C(O)c3ccc(C(=O)Nc4cc(C(=O)NCCN5CCCCC5)n(C)c4)cc3)cc2)cc1C(=O)NCCN1CCCCC1 | > 32 µg/mL | > 32 µg/mL | 0.0098 ×10⁶ /M | 
18 | CN1CCN(CCCNC(=O)c2cc(NC(=O)c3ccc(C(=O)c4ccc(C(=O)Nc5cc(C(=O)NCCCN6CCN(C)CC6)n(C)c5)cc4)cc3)cn2C)CC1 | > 32 µg/mL | > 32 µg/mL | 0.108 ×10⁶ /M | Activity (Nucleic Acid [4]): inactive; Activity (Nucleic Acid [5]): inactive
19 | CO[C@H]1/C=C/O[C@@]2(C)Oc3c(C)c(O)c4c(O)c(c(/C=N/N5CCN(C)CC5)c(O)c4c3C2=O)NC(=O)/C(C)=C\C=C\[C@H](C)[C@H](O)[C@@H](C)[C@@H](O)[C@@H](C)[C@H](OC(C)=O)[C@@H]1C |  |  |  | Activity (Staphylococcus aureus [17]): Active
20 | Cn1cc(NC(=O)c2ccc(C(=O)c3ccc(C(=O)Nc4cc(C(=O)NCCN5CCCC5)n(C)c4)cc3)cc2)cc1C(=O)NCCN1CCCC1 | 1 µg/mL (≈ 1.41 µM) | 2 µg/mL (≈ 2.83 µM) | 0.679 ×10⁶ /M | MIC (Staphylococcus aureus [8]): 0.5 µg/mL (≈ 0.707 µM); Activity (Nucleic Acid [4]): Active; MIC (Enterococcus): 4 µg/mL (≈ 5.66 µM); Activity (Staphylococcus aureus [18]): Active; Activity (Nucleic Acid [5]): Active; Activity (CHO): Not Active; MIC (Escherichia coli): 16 µg/mL (≈ 22.6 µM)
21 | Cn1cc(NC(=O)c2ccc(Cc3ccc(C(=O)Nc4cc(C(=O)NCCN5CCCC5)n(C)c4)cc3)cc2)cc1C(=O)NCCN1CCCC1 | > 32 µg/mL | > 32 µg/mL | 0.154 ×10⁶ /M | 
22 | Cn1cc(NC(=O)CCCCCCCCCCCC(=O)Nc2cc(C(=O)NCCN3CCCCC3)n(C)c2)cc1C(=O)NCCN1CCCCC1 | > 32 µg/mL | > 32 µg/mL | 0.0125 ×10⁶ /M | 
23 | Cn1cc(NC(=O)c2ccc(C(=O)c3ccccc3)cc2)cc1C(=O)NCCN1CCCCC1 |  |  | 0.227 ×10⁶ /M | 
24 | O=C(O)c1cn(C2CC2)c2cc(N3CCNCC3)c(F)cc2c1=O |  |  |  | Activity (Staphylococcus aureus [19]): Active
25 | Cn1cc(NC(=O)c2ccc(C(=O)c3ccc(C(=O)Nc4cc(C(=O)NCCN5CCOCC5)n(C)c4)cc3)cc2)cc1C(=O)NCCN1CCOCC1 | 4 µg/mL (≈ 5.41 µM) | 8 µg/mL (≈ 10.8 µM) |  | 
